Data: paper PMC6605687 (The Journal of General Physiology, 2019)
Positions count from the first letter of the chain named. Entries after “also recorded” stand apart in the source; their conditions may differ. Read-outs that look alike come from different tables or passages of the source.

How the values were obtained:
Assay type in all cases: cell-based
[1] = biological target: T1, rat P2X2 receptor (rP2X2R) WT (Rattus norvegicus, UniProt P49653); settings: for Apparent affinity / potency (in words) / Efficacy (in words) / Macroscopic currents elicited (in words): WT P2X2Rs; for Apparent affinity / potency (in words) / Efficacy (in words): compared with ATP; for Fold increase in EC50 (reduced apparent affinity) compared with ATP: agonist versus ATP; for Reduction in efficacy: relative to ATP; for Imax agonist/Imax ATP (%): maximal current compared to that elicited by 1 mM of ATP, same cell; for Macroscopic currents elicited (in words): concentrations of up to 1 mM
T1 sequence (P49653 1-472): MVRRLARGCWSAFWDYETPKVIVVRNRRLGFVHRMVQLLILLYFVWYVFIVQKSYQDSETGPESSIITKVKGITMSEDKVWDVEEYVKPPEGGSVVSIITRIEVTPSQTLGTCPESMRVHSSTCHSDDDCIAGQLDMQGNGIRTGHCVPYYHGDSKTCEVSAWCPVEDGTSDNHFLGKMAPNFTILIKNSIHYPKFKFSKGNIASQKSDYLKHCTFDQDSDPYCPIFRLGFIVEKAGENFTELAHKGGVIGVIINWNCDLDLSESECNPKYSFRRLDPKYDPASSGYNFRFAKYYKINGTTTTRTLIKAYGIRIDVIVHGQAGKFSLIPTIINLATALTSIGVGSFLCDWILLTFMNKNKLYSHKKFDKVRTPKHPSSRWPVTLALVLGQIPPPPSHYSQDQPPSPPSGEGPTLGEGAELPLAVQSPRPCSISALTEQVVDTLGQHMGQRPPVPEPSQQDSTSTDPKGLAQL
In short: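 Collagenase-digested Xenopus oocytes were injected with WT rP2X2 mRNA (30 ng) and kept in L-15 at 18°C. Two-electrode voltage clamp was done 1–2 days later at −40 mV in ND96 (pH 7.4). Agonists were freshly dissolved in ND96 at pH 7.4. Responses were normalised to 1 mM ATP current in the same cell, and Hill fits gave EC50 and nH. Relative efficacy is the agonist maximal current versus 1 mM ATP. Results are mean ± SEM, compared by one-way ANOVA with Dunnett's test.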

rP2X2 Thr184Ser = biological target: T2, rP2X2 Thr184Ser (Rattus norvegicus, UniProt P49653, T184S); experiment: Two-electrode voltage clamp, oocytes expressing rP2X2 Thr184Ser
T2 sequence (P49653 1-472 T184S): T1 sequence (P49653 1-472) with T184S
In short: (§1)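 Mutations were made by site-directed mutagenesis. Xenopus oocytes were injected with rP2X2 mRNA and incubated in L-15 at 18°C. Two-electrode voltage clamp was done 1–2 days later at −40 mV under ND96 perfusion (pH 7.4). ATP concentration-response currents were normalised and fitted to a one-component Hill equation for EC50 and Hill coefficient. Results are mean ± SEM, tested by one-way ANOVA with Dunnett's test against WT.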

rP2X2 Ile185Val = biological target: T3, rP2X2 Ile185Val (Rattus norvegicus, UniProt P49653, I185V); experiment: Two-electrode voltage clamp, oocytes expressing rP2X2 Ile185Val
T3 sequence (P49653 1-472 I185V): T1 sequence (P49653 1-472) with I185V
In short: as §1

rP2X2 Ile185Vah = biological target: T4, rP2X2 Ile185Vah (Rattus norvegicus, UniProt P49653); experiment: Two-electrode voltage clamp, oocytes expressing rP2X2 Ile185Vah; settings: Ile185Vah, mean ± SEM
T4 sequence (P49653 1-472): T1 sequence (P49653 1-472)
In short: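 The backbone ester was introduced by nonsense suppression. TAG-mutant rP2X2 mRNA was co-injected into Xenopus oocytes with tRNA enzymatically aminoacylated with 2-hydroxyisovaleric acid. Uncharged tRNA co-injection served as the negative control. After incubation at 18°C, two-electrode voltage clamp was done at −40 mV in ND96 (pH 7.4). ATP concentration-response data were normalised and Hill-fitted for EC50 and nH, given as mean ± SEM.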

rP2X2 Val70Vah = biological target: T5, rP2X2 Val70Vah (Rattus norvegicus, UniProt P49653); experiment: Two-electrode voltage clamp, oocytes expressing rP2X2 Val70Vah
T5 sequence (P49653 1-472): T1 sequence (P49653 1-472)

rP2X2 Thr184Val = biological target: T6, rP2X2 Thr184Val (Rattus norvegicus, UniProt P49653, T184V); experiment: Two-electrode voltage clamp, oocytes expressing rP2X2 Thr184Val
T6 sequence (P49653 1-472 T184V): T1 sequence (P49653 1-472) with T184V
In short: as §1

rP2X2-3T receptors = biological target: T7, rP2X2-3T receptors (Rattus norvegicus, UniProt P49653, C348T/C430T/C9T); experiment: Single channel outside-out patch-clamp recordings, HEK-293 cells; settings: agonist 1 µM, mean ± SEM
T7 sequence (P49653 1-472 C9T/C348T/C430T): T1 sequence (P49653 1-472) with C9T, C348T, C430T
In short: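 HEK-293 cells were co-transfected by calcium phosphate with rP2X2-3T DNA plus GFP DNA to mark transfected cells, then recorded within 24 h. Outside-out patches were held at −120 mV. Pipette contained 147 NaF, 10 EGTA and 10 HEPES (mM, pH 7.3). Agonist at 1, 10 or 100 µM in extracellular saline (pH 7.3) was applied by fast perfusion for 10 s per 12-s sweep, at 1-min intervals. Amplitudes came from Gaussian fits to all-points histograms, with 2–5 sweeps averaged per patch.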

[2] = WT rP2X2R, Xenopus oocytes, −40 mV, mean ± SEM

| SMILES | EC50 [1] [µM] | Fold increase in EC50 (reduced apparent affinity) compared with ATP ([1]; WT rP2X2R) | nH (Hill coefficient) ([1]; WT rP2X2R, mean ± SEM) | Imax agonist/Imax ATP (%) ([1]; WT rP2X2R) | Apparent affinity / potency (in words) [1] | Efficacy (in words) [1] | other results |
| --- | --- | --- | --- | --- | --- | --- | --- |
| Nc1ncnc2c1ncn2[C@@H]1O[C@H](COP(=O)(O)OP(=O)(O)OP(=O)(O)O)[C@@H](O)[C@@H]1O [Ara-ATP, Ara-adenosine 5′-triphosphate] | – | – | – | – | lower apparent affinity than ATP | greatly reduced efficacy | EC50 [1, 2]: > 100 µM |
| Nc1ncnc2c1ncn2[C@H]1CC[C@@H](COP(=O)(O)OP(=O)(O)OP(=O)(O)O)O1 [C2′-C3′-ddATP, 2′,3′-dideoxyadenosine-5′-triphosphate] | – | – | – | – | even less potent agonist; also recorded: further decreased apparent affinity and efficacy | – | – |
| Nc1ncnc2c1ncn2[C@@H]1O[C@H](COP(=O)(O)OP(=O)(O)OP(=O)(O)O)[C@@H](O)[C@H]1F [C2′-F-dATP, 2′-fluoro-2′-deoxyadenosine-5′-triphosphate] | 52 ± 6 | twofold | 2.1 ± 0.1 | 60 ± 2 | – | – | Reduction in efficacy ([1]; WT rP2X2R): ~40% |
| Nc1ncnc2c1ncn2[C@H]1C[C@H](O)[C@@H](COP(=O)(O)OP(=O)(O)OP(=O)(O)O)O1 [C2′-dATP, 2′-deoxyadenosine-5′-triphosphate] | > 300 | – | – | – | – | – | – |
| Nc1ncnc2c1ncn2[C@@H]1O[C@H](COP(=O)(O)OP(=O)(O)OP(=O)(O)O)C[C@H]1O [C3′-dATP, 3′-deoxyadenosine-5′-triphosphate] | 83 ± 4 | threefold | 2.6 ± 0.1 | 67 ± 2 | – | – | Reduction in efficacy ([1]; WT rP2X2R): ~30% |
| O=P(O)(O)OP(=O)(O)OP(=O)(O)OC[C@H]1O[C@@H](n2cnc3c(O)ncnc32)[C@H](O)[C@@H]1O [ITP, Inosine 5′-triphosphate] | – | – | – | – | – | – | Macroscopic currents elicited (in words) [1]: failed to evoke any currents |
| Nc1ncnc2c1ncn2[C@@H]1O[C@@]2(COP(=O)(O)OP(=O)(O)OP(=O)(O)O)CO[C@@H]1[C@@H]2O [LNA-ATP, locked nucleic acid–ATP] | – | – | 1.8 ± 0.1 | 66 ± 1 | apparent affinity indistinguishable from ATP; also recorded: ATP-like apparent affinity | significantly reduced efficacy; also recorded: only a minor decrease in efficacy | SDopen (SD of the open state amplitude) (rP2X2-3T receptors): 1.03 ± 0.1; Unitary current (rP2X2-3T receptors; outside-out patch, −120 mV): −3.58 ± 0.4 pA; EC50 [1, 2]: 27 ± 1 µM |
| Nc1ncnc2c1ncn2[C@@H](CO)O[C@@H](CO)COP(=O)(O)OP(=O)(O)OP(=O)(O)O [UNA-ATP, unlocked nucleic acid–ATP] | – | – | – | – | – | – | Macroscopic currents elicited (in words) [1]: failed to elicit macroscopic currents; also recorded: does not elicit macroscopic current responses; also recorded: did not act as an agonist |

Continued, in another order:

| EC50 [1] [µM] | Fold increase in EC50 (reduced apparent affinity) compared with ATP ([1]; WT rP2X2R) | nH (Hill coefficient) ([1]; WT rP2X2R, mean ± SEM) | Imax agonist/Imax ATP (%) ([1]; WT rP2X2R) | SMILES | Apparent affinity / potency (in words) [1] | Efficacy (in words) [1] | other results |
| --- | --- | --- | --- | --- | --- | --- | --- |
| 370 ± 30 | – | – | 105 ± 4 | Nc1ccn([C@@H]2O[C@H](COP(=O)(O)OP(=O)(O)OP(=O)(O)O)[C@@H](O)[C@H]2O)c(=O)n1 [CTP, Cytidine 5′-triphosphate] | – | did not alter efficacy; also recorded: ATP-like efficacy | EC50 (rP2X2 Thr184Ser): 156 ± 30 µM; EC50 (rP2X2 Ile185Val): 144 ± 30 µM; EC50 (rP2X2 Ile185Vah): 1100 µM; nH (Hill coefficient) (rP2X2 Val70Vah; Val70Vah): 2.6 ± 0.1; Fold increase in EC50, Val70Vah versus WT (rP2X2 Val70Vah; Val70Vah compared with WT): fivefold; EC50 (rP2X2 Val70Vah; Val70Vah, mean ± SEM): 2000 µM; EC50 (rP2X2 Thr184Val): 11700 µM; Fold increase in EC50 (reduction in sensitivity), Thr184Val versus WT (rP2X2 Thr184Val; Thr184Val compared with WT): ~30 fold |
| 12000 | 400 fold | – | – | O=c1ccn([C@@H]2O[C@H](COP(=O)(O)OP(=O)(O)OP(=O)(O)O)[C@@H](O)[C@H]2O)c(=O)[nH]1 [UTP, uridine 5′-triphosphate] | – | significantly reduced efficacy | – |
